Compound activity (PubChem)
TAAR1 agonist = agonists of human TAAR1. Q96RJ0. CHO RD-HGA16 TAAR1, Fluo-8 calcium fluorescence; vehicle wells 0%, saturating PEA agonist 100%. activation, % at 3 µM. hit rate 0.99% among 360,000. AID 624467;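 active means activation above the mean activation of all test compounds in the run plus 3 SD, cut at about 38% in these data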
Target sequence (Q96RJ0 whole entry, looked up): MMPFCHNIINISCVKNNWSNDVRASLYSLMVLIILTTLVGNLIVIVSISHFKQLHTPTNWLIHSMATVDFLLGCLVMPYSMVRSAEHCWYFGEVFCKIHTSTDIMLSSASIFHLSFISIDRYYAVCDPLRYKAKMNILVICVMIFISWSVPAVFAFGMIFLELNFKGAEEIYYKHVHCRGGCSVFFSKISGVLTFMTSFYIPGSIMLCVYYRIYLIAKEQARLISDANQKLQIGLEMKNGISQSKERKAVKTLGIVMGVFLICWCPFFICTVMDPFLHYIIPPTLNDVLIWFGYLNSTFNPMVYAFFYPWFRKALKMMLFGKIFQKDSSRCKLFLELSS
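Test system: RD-HGA16 (CHO) cells co-expressing Gα16 and hTAAR1 | Doses: Single dose, 3 µM | Schedule: 17-24 h seeding, 75 min 37 °C dye, 30 min RT | Evaluation: % activation from peak over basal fluorescence ratio, DMSO-to-PEA scaled | Technique: Kinetic Fluo-8 calcium fluorescence | Benchmarks: Low control DMSO, high control PEA (EC100)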
GPR7 antagonist = human neuropeptides B/W receptor 1 antagonism; P48145; GPR7-expressing cells, fluorescence antagonist assay; inhibition, % at 4.4 µM; hit rate 1.1% among 290,000; AID 1861; in the data active means inhibition above about 16%, passing the limit was not always enough;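 further: cells stimulated with the agonist NPW; 0% = agonist with vehicle and 100% = vehicle without agonist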
OX1R antag-1 = antagonists of human orexin 1 receptor (OX1R) | hit rate 1.8% among 330,000 | inhibition, % at 6.6 µM | O43613 | OX1R-expressing cells, FRET antagonist read-out; in the data active means inhibition mostly above about 38%, no sharp cut-off; inactive means mostly below about 40%;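 further: 0% = agonist challenge alone and 100% = reference antagonist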
Target sequence (O43613 whole entry, looked up): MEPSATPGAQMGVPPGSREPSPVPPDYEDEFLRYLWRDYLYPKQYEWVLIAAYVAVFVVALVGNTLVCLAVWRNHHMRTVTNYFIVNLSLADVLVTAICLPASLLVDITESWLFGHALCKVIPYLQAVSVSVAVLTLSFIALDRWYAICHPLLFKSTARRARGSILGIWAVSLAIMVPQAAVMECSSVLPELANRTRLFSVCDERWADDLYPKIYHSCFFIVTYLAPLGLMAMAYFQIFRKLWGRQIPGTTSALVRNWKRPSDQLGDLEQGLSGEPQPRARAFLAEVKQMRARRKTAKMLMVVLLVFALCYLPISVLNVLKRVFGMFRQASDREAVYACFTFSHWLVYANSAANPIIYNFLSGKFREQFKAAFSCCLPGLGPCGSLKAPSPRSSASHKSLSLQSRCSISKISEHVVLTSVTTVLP
TAAR1 antagonist = antagonists of human TAAR1; Q96RJ0; hit rate 1.5% among 360,000; CHO RD-HGA16 TAAR1, Fluo-8 calcium fluorescence, antagonist; inhibition, % at 3 µM; AID 624466;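 active means inhibition above a per-plate cutoff, the mean inhibition of test compounds on that plate plus 3 SD, cut at about 49% in these data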;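 further: 0% = DMSO plus EC80 beta-PEA response and 100% = DMSO alone without agonist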
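Test system: hTAAR1-expressing CHO RD-HGA16 cells, Gα16-coupled; Probe or stimulus: EC80 β-phenethylamine stimulus; Compound dosing: single nominal final test compound concentration of 3 µM; Timing: 140 s kinetic read after compound, 140 s after agonist; Signal: Fluo-8 calcium-sensitive fluorescence; Measure: % inhibition of agonist calcium response; Controls: DMSO and EC80 PEA controls.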
OX1R antag-2 = antagonists of human orexin 1 receptor; hit rate 0.43% among 330,000; CHO/OX1R cells, Fluo-8 calcium fluorescence, orexin A; O43613; inhibition, % at 5 µM;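 active means inhibition above its plate's threshold, mean inhibition of all tested compounds on the plate plus 3 SD, cut at about 37% in these data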;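 further: 0% = orexin A challenge wells and 100% = SB-334867-A antagonist wells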
CHO parental Ca = counter-screen for OX1R antagonists: effect in parental CHO cells | inhibition, % at 5.6 µM | parental CHO-K1, ATP-induced calcium, Fluo-8 fluorescence | hit rate 0.63% among 330,000;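 active means inhibition above that plate's mean sample inhibition plus 3 SD, cut at about 26% in these data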;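 further: 0% = ATP-challenged DMSO wells and 100% = DMSO wells without ATP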
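Assay system: untransfected parental CHO cell line. Also added: ATP agonist challenge. Dosing: one dose, 5.6 µM nominal. Measured by: Fluo-8 fluorescence. Read-out: % inhibition. Benchmarks: ATP wells versus no-ATP DMSO wells. Repeats: no replicates.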
TAAR1 nonsel count = nonselective antagonist in TAAR1 antagonist counter-screen; AID 651780; shares compounds with TAAR1 antagonist; counterscreen cell line, calcium fluorescence, antagonist mode; hit rate 77% among 2,400; inhibition, % at 3 µM; in the data active means inhibition above about 22%;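 further: CHO-Ga16 host cells stimulated with ATP at an EC80 level; 0% = agonist EC80 plus vehicle and 100% = vehicle without agonist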
TAAR1 ant conf = confirmation of human TAAR1 antagonists. shares compounds with TAAR1 antagonist. TAAR1-expressing cells, fluorescence antagonist read-out. inhibition, % at 3 µM. hit rate 40% among 2,400; in the data active means inhibition above about 49%;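 further: CHO-Ga16 host cells challenged with agonist PEA near its EC80; 0% = agonist at EC80 plus vehicle and 100% = vehicle with no agonist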
Ga16 ag counter-1 = nonselective Ga16 agonism, counter-screen; shares compounds with TAAR1 antagonist; Ga16-expressing cells, calcium fluorescence, agonist counterscreen; activation, % at 3 µM; hit rate 18% among 2,400; in the data active means activation above about 12%;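 further: 0% = vehicle wells and 100% = saturating stimulus response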
TAAR1 ag counter = TAAR1 agonism, antagonist counter-screen; shares compounds with TAAR1 antagonist; hTAAR1 cell line, fluorescence activation, agonist mode; activation, % at 3 µM; hit rate 2% among 2,400; in the data active means activation above about 37%;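 further: CHO cells stably expressing TAAR1 with calcium dye readout; 0% = DMSO vehicle and 100% = full agonist response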
TAAR1 ag confirm = confirmation of human TAAR1 agonists. shares compounds with TAAR1 agonist. CHO RD-HGA16 TAAR1, Fluo-8 calcium fluorescence; scaled: DMSO 0%, maximal phenethylamine 100%. activation, % at 3 µM. hit rate 82% among 2,400;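 active means activation above a cutoff set at the run's mean compound activation plus 3 SD, cut at about 39% in these data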
Ga16 ag counter-2 = nonselective agonist in parental cells, TAAR1 agonist counter-screen. AID 651787. activation, % at 3 µM. CHO-Ga16 parental, Fluo-8 calcium fluorescence; normalized to maximal ATP response, DMSO zero. hit rate 50% among 2,400. shares compounds with TAAR1 agonist;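 active means activation above the run cutoff, the mean activation over all tested wells plus 3 SD, cut at about 12% in these data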;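 further: 0% = DMSO wells and 100% = maximal ATP response on the peak over basal ratio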
TAAR1 desens = TAAR1 response desensitization, agonist counter-screen. shares compounds with TAAR1 agonist. CHO RD-HGA16 hTAAR1, Fluo-8 calcium, beta-PEA response inhibition. inhibition, % at 3 µM. hit rate 46% among 2,400. AID 651951;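 active means inhibition above the run cutoff, the mean inhibition of all test compounds plus 3 SD, cut at about 49% in these data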;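 further: beta-PEA stimulus applied at its EC80; loss of beta-PEA calcium signal after compound pretreatment read as receptor desensitization; 0% = DMSO with beta-PEA at EC80 and 100% = DMSO alone without agonist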
Ga16 nonsel ant = counter-screen for TAAR1 agonists: nonselective Ga16 antagonists. shares compounds with TAAR1 agonist. CHO-Ga16 ATP-induced calcium, Fluo-8 fluorescence. inhibition, % at 3 µM. hit rate 39% among 2,400. AID 651952;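 active means inhibition above the plate's mean compound inhibition plus 3 SD, computed per plate, cut at about 22% in these data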;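 further: 0% = EC80 ATP with DMSO and 100% = DMSO wells without ATP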
Numbers without * were called inactive. Shown are actives, neighbours in structure and some others; about 4.6% of the full set was active somewhere.

COc1ccc(CNCCc2cccc(F)c2)c2ccccc12 was read as GPR7 antagonist 17.
For C=C1C(=O)OC2CCN3CC=C(COC(=O)C(C)(O)C4(CO4)C1C)C23 (centres undefined) the results were TAAR1 agonist 2 and TAAR1 antagonist -24.
For Cc1cccc(CCNCc2cc3cc(C)cc(C)c3[nH]c2=O)c1 the results were TAAR1 agonist 108*, GPR7 antagonist -3, OX1R antag-1 14, TAAR1 antagonist 78*, OX1R antag-2 -36, CHO parental Ca -8, TAAR1 ag confirm 102*, Ga16 ag counter-2 3, TAAR1 desens 90* and Ga16 nonsel ant 0.
Screening Oc1ccccc1CN(CCc1ccccc1)Cc1ccccc1 returned TAAR1 agonist 49*, GPR7 antagonist -11, OX1R antag-1 30, TAAR1 antagonist 32, OX1R antag-2 -53, CHO parental Ca -36, TAAR1 ag confirm 75*, Ga16 ag counter-2 16*, TAAR1 desens 89* and Ga16 nonsel ant 14.
Screening COc1cc(OC)c(OC)cc1CNCCc1cccc(F)c1 returned TAAR1 agonist 79*, GPR7 antagonist -6, OX1R antag-1 6, TAAR1 antagonist 35, OX1R antag-2 -15, CHO parental Ca -15, TAAR1 ag confirm 78*, Ga16 ag counter-2 12*, TAAR1 desens 36 and Ga16 nonsel ant 2.
`Nc1ccc(-c2ccc(N)cc2)cc1` gave TAAR1 agonist 0 and TAAR1 antagonist -7.
Screening Cn1c2ccccc2c2c(C(=O)N3CCC4(CC3)OCCO4)cn(C3CCCC3)c(=O)c21 returned TAAR1 agonist 20, GPR7 antagonist -5, OX1R antag-1 12, TAAR1 antagonist 56*, OX1R antag-2 -19, CHO parental Ca -10, TAAR1 nonsel count 23*, TAAR1 ant conf 42, Ga16 ag counter-1 10 and TAAR1 ag counter 9.
Screening CN(CCc1ccccc1)Cc1ccccc1[N+](=O)[O-] returned TAAR1 agonist 5, GPR7 antagonist -14, OX1R antag-1 29, TAAR1 antagonist -1, OX1R antag-2 -7 and CHO parental Ca -5.
For CCCCC(CC)CNCC(O)c1ccccc1 (centres undefined) the results were TAAR1 agonist 53*, GPR7 antagonist -2, OX1R antag-1 1, TAAR1 antagonist 5, OX1R antag-2 -26, CHO parental Ca -16, TAAR1 ag confirm 64*, Ga16 ag counter-2 5, TAAR1 desens 28 and Ga16 nonsel ant 4.
For COc1cccc(NP(=O)(Oc2ccccc2)Oc2ccccc2)c1 the results were TAAR1 agonist 6, GPR7 antagonist 10, OX1R antag-1 28, TAAR1 antagonist 72*, OX1R antag-2 -16, CHO parental Ca -27, TAAR1 nonsel count 27*, TAAR1 ant conf 49*, Ga16 ag counter-1 8 and TAAR1 ag counter 7.
For CCOc1ccc([N+](=O)[O-])cc1CNCCc1ccccc1 the results were TAAR1 agonist 52*, GPR7 antagonist 44*, OX1R antag-1 38, TAAR1 antagonist 27, OX1R antag-2 -27, CHO parental Ca -14, TAAR1 ag confirm 66*, Ga16 ag counter-2 2, TAAR1 desens 51* and Ga16 nonsel ant 18.
CCC(C)n1c(O)c(C=NCCc2ccccc2)c(=O)[nH]c1=S (centres undefined) was read as TAAR1 agonist 69*, GPR7 antagonist -20, OX1R antag-1 9, TAAR1 antagonist 5, OX1R antag-2 -50, CHO parental Ca -21, TAAR1 ag confirm 60*, Ga16 ag counter-2 1, TAAR1 desens 14 and Ga16 nonsel ant 8.
`CN(C)C(=O)Oc1ccc(OCc2nc3ccccc3[nH]2)cc1` gave TAAR1 agonist 2, GPR7 antagonist -5, OX1R antag-1 9, TAAR1 antagonist 8, OX1R antag-2 -7 and CHO parental Ca 2.
`Cc1ccc2cc(CNCCc3ccccc3C)c(=O)[nH]c2c1` gave TAAR1 agonist 76*, GPR7 antagonist -9, OX1R antag-1 9, TAAR1 antagonist 81*, OX1R antag-2 -30, CHO parental Ca -13, TAAR1 ag confirm 83*, Ga16 ag counter-2 4, TAAR1 desens 92* and Ga16 nonsel ant 3.
ClCC(Br)CBr (centres undefined) was read as TAAR1 agonist 2, OX1R antag-1 5, TAAR1 antagonist 19, OX1R antag-2 -4 and CHO parental Ca -11.
For CC(C)C[C@@H]1NC(=O)[C@H](Cc2ccccc2)N(C)C(=O)[C@H](C)NC(=O)c2ccccc2NC(=O)[C@H](Cc2ccc(O)cc2)N(C)C1=O the results were TAAR1 agonist 10, OX1R antag-1 10, TAAR1 antagonist 70*, OX1R antag-2 -18, CHO parental Ca -15, TAAR1 nonsel count 32*, TAAR1 ant conf 52*, Ga16 ag counter-1 8 and TAAR1 ag counter 8.
Screening Cc1ccccc1C(=O)N1CC1C (centres undefined) returned TAAR1 agonist 4 and TAAR1 antagonist -19.
For CCOc1ccccc1CNCCc1ccc2c(c1)OCO2 the results were TAAR1 agonist 0, GPR7 antagonist 6, OX1R antag-1 14, TAAR1 antagonist -10, OX1R antag-2 -30 and CHO parental Ca -16.
Screening Cc1cc(N2CCNC[C@H]2C)ccc1N1CC[C@@H](O)C1 returned TAAR1 agonist 3 and TAAR1 antagonist -16.
